Legend:
[1] = Growth inhibition of human PC3M cells by SRB assay; format: functional, cell-based; conditions: PC-3M
[2] = Inhibition of recombinant catalytic subunit PKA by radiometric filter binding assay
[3] = molecular target: RAC-beta serine/threonine-protein kinase (Homo sapiens, UniProt P31751); assay: Inhibition of PKBbeta recombinant by radiometric filter binding assay
[4] = Cmax in BALB/c mouse at 25 mg/kg, iv; format: ADME, organism-based; parameters: dose 25 mg/kg, route intravenous; conditions: in vivo
Outline: (§1)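 Female BALB/c mice dosed at 25 mg kg^-1 intravenously or orally, compound in 10% DMSO 0.1% Tween-20 in saline. Plasma concentrations measured over time to derive T1/2, Tmax, Cmax, AUC, Vss and plasma clearance.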

[5] = AUC in BALB/c mouse at 25 mg/kg, po; format: ADME, organism-based; parameters: dose 25 mg/kg, route oral; conditions: plasma; outline: as §1
Mus musculus [6] = assay: Half life in BALB/c mouse at 25 mg/kg, iv; format: ADME, organism-based; parameters: dose 25 mg/kg, route intravenous; conditions: in vivo; outline: as §1
[7] = molecular target: T1, Ribosomal protein S6 kinase beta-1 (Homo sapiens, UniProt P23443); assay: Inhibition of p70S6K by radiometric filter binding assay
Outline: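 IC50 for p70S6K kinase activity measured in a radiometric filter binding assay.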
Target sequence in this assay (P23443 whole entry): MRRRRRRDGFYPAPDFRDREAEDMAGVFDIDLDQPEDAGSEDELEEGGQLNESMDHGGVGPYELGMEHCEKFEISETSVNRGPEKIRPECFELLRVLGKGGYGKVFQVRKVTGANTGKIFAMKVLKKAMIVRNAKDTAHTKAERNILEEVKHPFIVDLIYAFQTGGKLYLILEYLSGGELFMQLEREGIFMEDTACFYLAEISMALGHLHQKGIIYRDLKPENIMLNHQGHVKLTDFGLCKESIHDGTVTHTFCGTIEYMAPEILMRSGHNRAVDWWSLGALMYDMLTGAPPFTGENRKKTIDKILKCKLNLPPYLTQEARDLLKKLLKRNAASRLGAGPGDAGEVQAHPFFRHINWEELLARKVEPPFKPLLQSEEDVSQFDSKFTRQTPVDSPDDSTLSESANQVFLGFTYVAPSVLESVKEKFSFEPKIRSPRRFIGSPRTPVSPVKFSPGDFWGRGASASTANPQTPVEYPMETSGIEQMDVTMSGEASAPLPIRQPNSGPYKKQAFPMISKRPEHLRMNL

[8] = Cmax in BALB/c mouse at 25 mg/kg, po; format: ADME, organism-based; parameters: dose 25 mg/kg, route oral; conditions: in vivo; outline: as §1
[9] = Metabolic stability in BALB/c mouse liver microsomes at 10 uM after 30 mins; format: ADME, Microsome; conditions: read-out: Stability
Outline: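 Incubated at 10 µM for 30 min in mouse liver microsomes competent for phase I and phase II metabolism. Parent remaining quantified by LC-MS/MS, with metabolite identification.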

[10] = Metabolic stability in human liver microsomes at 10 uM after 30 mins; format: ADME, Microsome; conditions: read-out: Stability
Outline: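 Human liver microsomes with cofactors for phase I metabolism, compound at 10 µM for 30 min. Percent parent remaining measured by LC-MS/MS.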

Plasma = assay: Drug level in BALB/c mouse plasma at 25 mg/kg, po; format: ADME, organism-based; parameters: dose 25 mg/kg, route oral; conditions: in vivo; outline: as §1
[11] = Oral bioavailability in BALB/c mouse at 25 mg/kg; format: ADME, organism-based; conditions: in vivo
[12] = Tmax in BALB/c mouse at 25 mg/kg, iv; format: ADME, organism-based; parameters: dose 25 mg/kg, route intravenous; conditions: in vivo; outline: as §1
[13] = AUC in BALB/c mouse at 25 mg/kg, iv; format: ADME, organism-based; parameters: dose 25 mg/kg, route intravenous; conditions: plasma; outline: as §1
[14] = Half life in BALB/c mouse at 25 mg/kg, po; format: ADME, organism-based; parameters: dose 25 mg/kg, route oral; conditions: in vivo; outline: as §1
[15] = Growth inhibition of human U87MG cells by SRB assay; format: functional, cell-based, U-87MG ATCC; conditions: U-87 MG
Mus musculus [16] = assay: Volume of distribution at steady state in BALB/c mouse at 25 mg/kg, iv; format: ADME, organism-based; parameters: dose 25 mg/kg, route intravenous; conditions: in vivo; outline: as §1
[17] = Tmax in BALB/c mouse at 25 mg/kg, po; format: ADME, organism-based; parameters: dose 25 mg/kg, route oral; conditions: in vivo; outline: as §1
Mus musculus [18] = assay: Clearance in BALB/c mouse plasma at 25 mg/kg, iv; format: ADME, organism-based; parameters: dose 25 mg/kg, route intravenous; conditions: in vivo; outline: as §1
[19] = Selectivity for PKBbeta over PKA
[20] = molecular target: T1, Ribosomal protein S6 kinase beta-1; assay: Inhibition of p70S6K at 1 uM
Outline: (§2)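 Screen against a panel of 21 kinases, percent inhibition at 1 µM compound.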
Target sequence in this assay (P23443 whole entry, looked up): as the sequence (P23443 whole entry) above

[21] = molecular target: T2, Serine/threonine-protein kinase Chk1 (Homo sapiens) (UniProt O14757); assay: Inhibition of CHK1 at 1 uM; outline: as §2
T2 sequence (whole entry): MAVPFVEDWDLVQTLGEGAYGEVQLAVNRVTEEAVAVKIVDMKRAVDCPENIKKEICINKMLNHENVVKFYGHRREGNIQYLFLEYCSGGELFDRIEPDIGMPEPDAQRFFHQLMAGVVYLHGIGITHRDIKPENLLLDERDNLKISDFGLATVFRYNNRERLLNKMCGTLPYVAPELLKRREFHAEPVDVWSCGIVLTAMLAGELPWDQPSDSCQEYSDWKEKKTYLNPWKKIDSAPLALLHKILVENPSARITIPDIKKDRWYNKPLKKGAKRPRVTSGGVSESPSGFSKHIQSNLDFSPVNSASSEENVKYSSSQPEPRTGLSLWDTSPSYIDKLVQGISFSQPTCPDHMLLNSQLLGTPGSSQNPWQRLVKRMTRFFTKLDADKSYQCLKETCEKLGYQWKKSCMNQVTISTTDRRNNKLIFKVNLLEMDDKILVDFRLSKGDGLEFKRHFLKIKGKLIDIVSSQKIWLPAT

[22] = Inhibition of PKC at 1 uM; outline: as §2
[23] = molecular target: Rho-associated protein kinase 2 (Homo sapiens) (UniProt O75116); assay: Inhibition of ROCK2 at 1 uM; outline: as §2
[24] = molecular target: Proto-oncogene tyrosine-protein kinase Src (Homo sapiens) (UniProt P12931); assay: Inhibition of SRC at 1 uM; outline: as §2
[25] = molecular target: Receptor-type tyrosine-protein kinase FLT3 (Homo sapiens) (UniProt P36888); assay: Inhibition of FLT3 at 1 uM; outline: as §2
[26] = molecular target: Ribosomal protein S6 kinase alpha-2 (Homo sapiens) (UniProt Q15349); assay: Inhibition of RSK2 at 1 uM; outline: as §2
[27] = molecular target: Serine/threonine-protein kinase Chk2 (Homo sapiens) (UniProt O96017); assay: Inhibition of CHK2 at 1 uM; outline: as §2
Chain of Serine/threonine-protein kinase Chk2 (Homo sapiens) (O96017 whole entry): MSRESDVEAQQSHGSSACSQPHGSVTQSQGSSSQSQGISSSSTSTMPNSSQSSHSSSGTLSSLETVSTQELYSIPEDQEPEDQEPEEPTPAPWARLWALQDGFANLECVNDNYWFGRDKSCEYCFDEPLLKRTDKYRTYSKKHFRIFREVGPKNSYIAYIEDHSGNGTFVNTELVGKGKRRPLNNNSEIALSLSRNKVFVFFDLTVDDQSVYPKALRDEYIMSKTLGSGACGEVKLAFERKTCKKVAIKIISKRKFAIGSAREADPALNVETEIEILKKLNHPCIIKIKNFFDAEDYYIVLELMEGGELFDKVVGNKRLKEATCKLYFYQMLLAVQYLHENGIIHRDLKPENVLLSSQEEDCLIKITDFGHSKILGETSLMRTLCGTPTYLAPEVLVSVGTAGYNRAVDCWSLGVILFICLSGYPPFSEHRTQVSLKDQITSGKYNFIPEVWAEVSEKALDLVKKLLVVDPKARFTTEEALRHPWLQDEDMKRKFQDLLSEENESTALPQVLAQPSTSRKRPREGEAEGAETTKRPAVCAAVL

Chain of RAC-beta serine/threonine-protein kinase (P31751 whole entry): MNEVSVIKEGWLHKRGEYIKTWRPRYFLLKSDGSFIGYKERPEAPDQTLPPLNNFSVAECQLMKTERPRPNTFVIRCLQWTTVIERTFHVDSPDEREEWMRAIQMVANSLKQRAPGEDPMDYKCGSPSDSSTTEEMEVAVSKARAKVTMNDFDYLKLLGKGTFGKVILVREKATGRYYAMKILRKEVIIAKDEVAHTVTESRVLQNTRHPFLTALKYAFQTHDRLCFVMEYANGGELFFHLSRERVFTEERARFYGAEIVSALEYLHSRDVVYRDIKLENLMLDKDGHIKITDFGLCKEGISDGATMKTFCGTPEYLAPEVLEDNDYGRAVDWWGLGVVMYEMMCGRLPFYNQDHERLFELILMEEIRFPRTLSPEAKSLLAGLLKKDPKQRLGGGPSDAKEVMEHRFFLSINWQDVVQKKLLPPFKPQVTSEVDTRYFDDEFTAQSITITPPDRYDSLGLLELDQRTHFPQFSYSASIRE
Chain of Rho-associated protein kinase 2 (Homo sapiens) (O75116 whole entry, looked up): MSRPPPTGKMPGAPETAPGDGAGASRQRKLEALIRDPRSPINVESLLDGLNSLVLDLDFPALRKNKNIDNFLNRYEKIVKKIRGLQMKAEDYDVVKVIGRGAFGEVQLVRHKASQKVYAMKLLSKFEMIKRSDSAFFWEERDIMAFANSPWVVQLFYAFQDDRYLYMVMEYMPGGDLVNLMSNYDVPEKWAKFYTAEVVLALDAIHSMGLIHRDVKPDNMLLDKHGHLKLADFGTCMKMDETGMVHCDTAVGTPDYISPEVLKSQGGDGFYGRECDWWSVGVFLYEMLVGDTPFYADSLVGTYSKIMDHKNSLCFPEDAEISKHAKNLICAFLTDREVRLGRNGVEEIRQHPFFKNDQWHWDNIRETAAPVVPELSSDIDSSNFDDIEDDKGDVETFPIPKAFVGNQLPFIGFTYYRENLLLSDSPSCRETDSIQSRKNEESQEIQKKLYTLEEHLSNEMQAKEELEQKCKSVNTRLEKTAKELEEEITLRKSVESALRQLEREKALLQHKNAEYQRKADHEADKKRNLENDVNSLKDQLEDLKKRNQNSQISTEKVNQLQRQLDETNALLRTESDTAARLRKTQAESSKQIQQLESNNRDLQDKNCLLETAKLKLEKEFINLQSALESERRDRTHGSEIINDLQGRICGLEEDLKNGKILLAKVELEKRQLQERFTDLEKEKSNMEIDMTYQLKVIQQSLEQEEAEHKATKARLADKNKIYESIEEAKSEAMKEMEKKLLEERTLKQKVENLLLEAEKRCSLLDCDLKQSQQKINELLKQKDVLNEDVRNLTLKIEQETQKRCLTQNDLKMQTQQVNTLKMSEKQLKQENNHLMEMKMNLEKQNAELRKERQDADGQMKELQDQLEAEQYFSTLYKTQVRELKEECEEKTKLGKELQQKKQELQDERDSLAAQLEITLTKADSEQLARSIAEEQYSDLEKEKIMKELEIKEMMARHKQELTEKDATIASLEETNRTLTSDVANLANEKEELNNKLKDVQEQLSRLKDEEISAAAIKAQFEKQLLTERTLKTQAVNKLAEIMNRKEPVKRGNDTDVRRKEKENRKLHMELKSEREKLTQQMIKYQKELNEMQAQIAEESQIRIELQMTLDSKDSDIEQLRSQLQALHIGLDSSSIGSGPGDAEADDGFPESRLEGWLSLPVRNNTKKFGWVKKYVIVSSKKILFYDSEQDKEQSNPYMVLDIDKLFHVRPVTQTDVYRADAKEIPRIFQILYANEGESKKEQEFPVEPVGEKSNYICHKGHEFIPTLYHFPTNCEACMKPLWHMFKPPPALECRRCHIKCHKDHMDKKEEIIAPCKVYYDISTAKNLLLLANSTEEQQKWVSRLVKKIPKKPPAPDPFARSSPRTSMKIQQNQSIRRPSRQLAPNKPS
Chain of Proto-oncogene tyrosine-protein kinase Src (Homo sapiens) (P12931 2-536 limits assumed): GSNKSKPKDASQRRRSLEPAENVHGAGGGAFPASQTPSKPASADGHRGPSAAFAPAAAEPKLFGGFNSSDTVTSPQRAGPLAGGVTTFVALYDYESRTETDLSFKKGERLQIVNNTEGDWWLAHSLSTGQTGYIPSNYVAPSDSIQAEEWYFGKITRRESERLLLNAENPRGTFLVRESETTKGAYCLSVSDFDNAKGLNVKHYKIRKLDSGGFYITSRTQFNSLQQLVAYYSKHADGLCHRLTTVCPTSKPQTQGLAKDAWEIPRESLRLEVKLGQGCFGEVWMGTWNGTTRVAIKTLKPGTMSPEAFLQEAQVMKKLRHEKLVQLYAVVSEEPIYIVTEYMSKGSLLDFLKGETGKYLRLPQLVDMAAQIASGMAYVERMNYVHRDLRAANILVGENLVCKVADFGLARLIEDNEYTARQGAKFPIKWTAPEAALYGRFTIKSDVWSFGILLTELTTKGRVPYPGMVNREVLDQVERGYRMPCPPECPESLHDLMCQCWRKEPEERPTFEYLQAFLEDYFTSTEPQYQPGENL
Chain of Ribosomal protein S6 kinase alpha-2 (Homo sapiens) (Q15349 whole entry): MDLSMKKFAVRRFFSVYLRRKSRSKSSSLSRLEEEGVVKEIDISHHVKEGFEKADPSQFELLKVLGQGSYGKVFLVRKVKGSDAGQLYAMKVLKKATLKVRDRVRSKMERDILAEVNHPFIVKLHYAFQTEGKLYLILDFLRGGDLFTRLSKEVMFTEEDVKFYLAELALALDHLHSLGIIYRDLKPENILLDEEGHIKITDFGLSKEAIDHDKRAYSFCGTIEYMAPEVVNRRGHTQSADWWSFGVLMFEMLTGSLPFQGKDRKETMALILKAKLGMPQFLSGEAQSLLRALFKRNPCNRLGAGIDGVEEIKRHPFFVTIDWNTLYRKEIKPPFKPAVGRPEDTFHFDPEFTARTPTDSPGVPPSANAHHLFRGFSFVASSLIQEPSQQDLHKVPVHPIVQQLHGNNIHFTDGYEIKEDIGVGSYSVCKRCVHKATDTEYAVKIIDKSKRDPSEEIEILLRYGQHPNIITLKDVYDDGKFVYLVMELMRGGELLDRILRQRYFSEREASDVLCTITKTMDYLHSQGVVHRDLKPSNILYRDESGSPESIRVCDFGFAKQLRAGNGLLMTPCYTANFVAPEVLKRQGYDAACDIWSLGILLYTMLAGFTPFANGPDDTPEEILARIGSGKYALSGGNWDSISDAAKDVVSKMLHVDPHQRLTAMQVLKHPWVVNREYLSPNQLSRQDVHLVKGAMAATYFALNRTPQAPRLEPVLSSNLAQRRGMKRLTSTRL

Compound	IC50 [1] [nM]	IC50 [2] [nM]	IC50 [3] [nM]	further results
NC1CCN(c2ccnc3[nH]ccc23)CC1	31000	1930	880	–
NC(c1ccc(Cl)cc1)C1CCN(c2ncnc3[nH]cnc23)CC1 (stereo not given)	23000	27	71	–
Cc1nc2ncnc(N3CCC(N)CC3)c2[nH]1	–	–	110000	–
NC1(c2ccc(Cl)cc2)CCN(c2ncnc3[nH]cnc23)CC1	> 50000	23	7	–
NC1CCN(c2ncnc3[nH]ccc23)CC1	48000	1550	180	–
NC(c1ccccc1)C1CCN(c2ncnc3[nH]ccc23)CC1 (stereo not given)	38000	726	246	–
NCC1CCN(c2ncnc3[nH]ccc23)CC1	32000	460	770	–
NC1(Cc2ccc(Cl)cc2)CCN(c2ncnc3[nH]ccc23)CC1	12000	–	–	Cmax [4]: 6360 nM; AUC [5]: 0.392 µM·h; t1/2 (Mus musculus [6]): 57 min; IC50 [7]: 120 nM; Cmax [8]: 432 nM; remaining at 0.5 h, 10 µM [9]: 87%; remaining at 0.5 h, 10 µM [10]: 79%; concentration (Plasma): 432 nM; bioavailability [11]: 8.5%; Tmax [12]: 4.98 min; AUC [13]: 4.62 µM·h; half-life [14]: 34.2 min; IC50 [15]: 5000 nM; Vdss (Mus musculus [16]): 0.25 L; Tmax [17]: 30 min; clearance (Mus musculus [18]): 0.325 L/h
NCC1(Cc2ccc(Cl)cc2)CCN(c2ncnc3[nH]cnc23)CC1	20000	7	3	–
NC1(Cc2ccc(Cl)cc2)CCN(c2ncnc3[nH]cnc23)CC1	> 50000	286	25	Selectivity ratio [19]: 11
NC1(c2ccc(Cl)cc2)CCN(c2ncnc3[nH]ccc23)CC1	8000	15	7	IC50 [15]: 4700 nM
c1nc(N2CCCCC2)c2nc[nH]c2n1	–	–	59000	–
O=S(=O)(NCCNC/C=C/c1ccc(Br)cc1)c1cccc2cnccc12	18000	5300	–	–
NCC1(Cc2ccc(Cl)cc2)CCN(c2ncnc3[nH]ccc23)CC1	15000	9	5	IC50 [15]: 4300 nM
NC(c1ccc(Cl)cc1)C1CCN(c2ncnc3[nH]ccc23)CC1 (stereo not given)	7400	54	25	IC50 [15]: 6000 nM
NCC1CCN(c2ncnc3[nH]ncc23)CC1	> 50000	2400	920	–
NCC1(c2ccc(Cl)cc2)CCN(c2ncnc3[nH]ccc23)CC1	1000	5	8	inhibition [20]: > 60%; inhibition [21]: > 60%; inhibition [22]: > 60%; inhibition [23]: > 60%; inhibition [24]: > 60%; IC50 [15]: 520 nM; inhibition [25]: > 60%; inhibition [26]: > 60%; inhibition [27]: > 60%
NC(=O)C1CCN(c2ncnc3[nH]cnc23)CC1	–	–	41000	–
NC(c1ccc(Cl)cc1)C1CCN(c2ccnc3[nH]ccc23)CC1 (stereo not given)	5300	3	12	IC50 [15]: 3500 nM
NC1CCN(c2ncnc3[nH]ncc23)CC1	38000	7300	830	–
NCC1CCN(c2ncnc3[nH]cnc23)CC1	> 50000	890	290	–
NCC1(c2ccc(Cl)cc2)CCN(c2ccnc3[nH]ccc23)CC1	16000	3	25	–
NCC1(c2ccc(Cl)cc2)CCN(c2ncnc3[nH]cnc23)CC1	5700	3	16	–

— ChEMBL document CHEMBL1144694, “Identification of 4-(4-aminopiperidin-1-yl)-7H-pyrrolo[2,3-d]pyrimidines as selective inhibitors of protein kinase B through fragment elaboration” (J Med Chem, 2008)
